According to ChEMBL document CHEMBL1275502, “Establishing in vitro-in vivo correlations for Aspergillus fumigatus: the challenge of azoles versus echinocandins” (2008):
≈ marks a conversion by molar mass, not a printed value. Calls of active or inactive are those of the source. The calls are words filed in the database; no cut-off is given here.

Legend:
Aspergillus fumigatus [1] = assay: Antimicrobial activity against Aspergillus fumigatus isolate AT by Etest method; type: functional, organism-based
How it was run: (§1)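 Etest on RPMI 1640-2% glucose agar plates, run per the manufacturer's recommendations. Caspofungin Etest end point read after 2 days of incubation.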

Aspergillus fumigatus [2] = assay: Antimicrobial activity against Aspergillus fumigatus isolate DK infected in NMRI mouse assessed as survival rate at 2.25 mg/kg, ip; type: functional; details: route intraperitoneal
How it was run: (§2)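 NMRI mice (26 to 30 g) immunosuppressed with cyclophosphamide i.p., 200 mg/kg day −3 and 100 mg/kg day 0. Challenged i.v. on day 0 with 1.5 × 10⁵ CFU in groups of 10 to 13. Dosed in 0.25 ml on days 1 to 4 and 7 to 10: caspofungin i.p., posaconazole orally, or glucose i.p. as control. Scored daily. Survivors killed day 11. AT isolate run in two experiments.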

Aspergillus fumigatus [3] = assay: Antimicrobial activity against Aspergillus fumigatus isolate AT assessed as FKS1 expression by RT-PCR relative to control; type: functional, organism-based
How it was run: (§3)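 Strains grown 24 h at 37°C with shaking (150 rpm) in RPMI 1640, with and without 0.25 μg/ml caspofungin. FKS1 transcript measured by real-time PCR, normalised to housekeeping genes (BTU, PMA1). Reported as the expression ratio of AT isolate to each reference strain.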

Aspergillus fumigatus [4] = assay: Ratio of FKS1 expression in Aspergillus fumigatus isolate AT to PMA1 expression in Aspergillus fumigatus ATCC 13073 at 0.25 ug/ml by RT-PCR; type: functional; how it was run: as §3
Aspergillus fumigatus [5] = assay: Antimicrobial activity against Aspergillus fumigatus isolate AT assessed as amount of galactose in the alkali-insoluble fraction at 0.04 ug/ml; type: functional
How it was run: (§4)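 Mycelia pretreated by culture with 0.04 μg/ml caspofungin. Cell wall boiled twice in Tris-EDTA-SDS-mercaptoethanol, then alkali-fractionated twice (1 M NaOH/0.05 M NaBH₄, 70°C). Alkali-insoluble fraction (100 μg) digested overnight at 37°C with recombinant endo-β(1,3)-glucanase LamA in pH 6.0 acetate buffer. Read by HPAEC and reducing-sugar assay; hexoses by GC with meso-inositol internal standard. Pretreated values are means of two samples.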

Aspergillus fumigatus [6] = assay: Ratio of FKS1 expression in Aspergillus fumigatus isolate AT to BTU expression in Aspergillus fumigatus ATCC 13073 at 0.25 ug/ml by RT-PCR; type: functional; how it was run: as §3
Aspergillus fumigatus [7] = assay: Antimicrobial activity against Aspergillus fumigatus isolate AT assessed as partial growth inhibition by microdilution method; type: functional, organism-based
How it was run: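 Broth microdilution MEC by EUCAST and CLSI methods (one lab used a modified EUCAST inoculum of 5 × 10⁴ cells/ml). Plates inoculated with spores and incubated at 35°C for 24 to 48 h. MEC taken as the lowest concentration giving aberrant growth, read by light microscopy.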

Aspergillus fumigatus [8] = assay: Antimicrobial activity against Aspergillus fumigatus isolate AT assessed as amount of mannose in the alkali-insoluble fraction at 0.04 ug/ml; type: functional; how it was run: as §4
Aspergillus fumigatus [9] = assay: Antimicrobial activity against Aspergillus fumigatus isolate DK by microdilution method; type: functional; details: read-out: MEC
How it was run: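 Broth microdilution by the EUCAST method for spore-forming moulds (C. krusei ATCC 6258 control), also a modified EUCAST version with 5 × 10⁴ cells/ml inoculum. Spore-inoculated plates incubated at 35°C for 24 to 48 h, read visually and spectrophotometrically. Azole MIC = lowest dilution giving no growth, ignoring single surface colonies. Echinocandin MEC = lowest concentration giving aberrant growth.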

Aspergillus fumigatus [10] = assay: Antimicrobial activity against Aspergillus fumigatus isolate AT assessed as amount of beta-(1,3)-glucan at 0.04 ug/ml; type: functional; how it was run: as §4
Aspergillus fumigatus [11] = assay: Antimicrobial activity against Aspergillus fumigatus isolate AT infected in NMRI mouse assessed as reduction in galactomannan index relative to control; type: functional, organism-based
How it was run: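 Mice (NMRI) immunosuppressed with cyclophosphamide i.p. (200 mg/kg day −3, 100 mg/kg day 0). Challenged i.v. on day 0 with 1.5 × 10⁵ CFU. Treated on days 1–4 and 7–10 with caspofungin i.p. 2.25 mg/kg, posaconazole orally 5 or 20 mg/kg, or glucose i.p. (controls). Serum galactomannan index measured by Platelia ELISA on day 11 in survivors.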

Aspergillus fumigatus [12] = assay: Antimicrobial activity against Aspergillus fumigatus isolate DK by Etest method; type: functional; how it was run: as §1
Aspergillus fumigatus [13] = assay: Antimicrobial activity against Aspergillus fumigatus isolate A29 by Etest method; type: functional
Aspergillus fumigatus [14] = assay: Ratio of FKS1 expression in Aspergillus fumigatus isolate AT to PMA1 expression in Aspergillus fumigatus 293 at 0.25 ug/ml by RT-PCR; type: functional; how it was run: as §3
Aspergillus fumigatus [15] = assay: Antimicrobial activity against Aspergillus fumigatus isolate AT infected in NMRI mouse assessed as survival rate at 2.25 mg/kg, ip; type: functional; details: route intraperitoneal; how it was run: as §2
Aspergillus fumigatus [16] = assay: Ratio of FKS1 expression in Aspergillus fumigatus isolate AT to BTU expression in Aspergillus fumigatus 293 at 0.25 ug/ml by RT-PCR; type: functional; how it was run: as §3
Aspergillus fumigatus [17] = assay: Antimicrobial activity against Aspergillus fumigatus isolate AT assessed as amount of glucose in the alkali-insoluble fraction at 0.04 ug/ml; type: functional; how it was run: as §4
Aspergillus fumigatus [18] = assay: Antimicrobial activity against Aspergillus fumigatus isolate DK infected in NMRI mouse assessed as survival rate at 5 mg/kg, po; type: functional; how it was run: as §2
Aspergillus fumigatus [19] = assay: Antimicrobial activity against Aspergillus fumigatus isolate DK infected in NMRI mouse assessed as survival rate at 20 mg/kg, po; type: functional; how it was run: as §2
Aspergillus fumigatus [20] = assay: Antimicrobial activity against Aspergillus fumigatus isolate AT infected in NMRI mouse assessed as survival rate at 5 mg/kg, po; type: functional; how it was run: as §2
Aspergillus fumigatus [21] = assay: Antimicrobial activity against Aspergillus fumigatus isolate AT infected in NMRI mouse assessed as survival rate at 20 mg/kg, po; type: functional; how it was run: as §2

CC[C@H](C)C[C@H](C)CCCCCCCCC(=O)N[C@H]1C[C@@H](O)[C@@H](NCCN)NC(=O)[C@@H]2[C@@H](O)CCN2C(=O)[C@H]([C@H](O)CCN)NC(=O)[C@H]([C@H](O)[C@@H](O)c2ccc(O)cc2)NC(=O)[C@@H]2C[C@@H](O)CN2C(=O)[C@H]([C@@H](C)O)NC1=O [CASPOFUNGIN]
Activity (Aspergillus fumigatus [1]): inactive | survival at 2.25 mg/kg (Aspergillus fumigatus [2]): 100% | Activity (Aspergillus fumigatus [3]): inactive | Ratio (Aspergillus fumigatus [4]): 3.5 | Activity (Aspergillus fumigatus [5]): 16% | Ratio (Aspergillus fumigatus [6]): 3.41 | Activity (Aspergillus fumigatus [7]): Active | Activity (Aspergillus fumigatus [8]): 10% | minimal effective concentration (Aspergillus fumigatus [9]): 0.25 µg/mL | Activity (Aspergillus fumigatus [10]): 81% | Activity (Aspergillus fumigatus [11]): Active | Activity (Aspergillus fumigatus [12]): 0.125 µg/mL | MIC (Aspergillus fumigatus [13]): 0.094 µg/mL (≈ 0.086 µM) | minimal effective concentration (Aspergillus fumigatus [13]; in the assay text read “by microdilution method” for “by Etest method”, read-out: MEC): 0.04 µg/mL | Ratio (Aspergillus fumigatus [14]): 2.9 | survival at 2.25 mg/kg (Aspergillus fumigatus [15]): 25% | Ratio (Aspergillus fumigatus [16]): 2.78 | Activity (Aspergillus fumigatus [17]): 74%

CC[C@@H]([C@H](C)O)n1ncn(-c2ccc(N3CCN(c4ccc(OC[C@@H]5CO[C@@](Cn6cncn6)(c6ccc(F)cc6F)C5)cc4)CC3)cc2)c1=O [POSACONAZOLE]
survival at 5 mg/kg (Aspergillus fumigatus [18]): 16.7% | survival at 20 mg/kg (Aspergillus fumigatus [19]): 25% | survival at 5 mg/kg (Aspergillus fumigatus [20]): 70% | survival at 20 mg/kg (Aspergillus fumigatus [21]): 75%
